Published values from different studies.
Protocols differ between the studies behind these lines.
Target: Calcium/calmodulin-dependent protein kinase type II subunit alpha (CAMK2A, Homo sapiens, UniProt Q9UQM7)

| SMILES | read-out | mode | technique | tested at | quantity | result |
| --- | --- | --- | --- | --- | --- | --- |
| COc1ccc2[nH]c3c4[nH]c5ccc(OC)cc5c4c4c(c3c2c1)C(=O)NC4=O | binding | – | – | 1 µM | remaining binding | 70% |
| CCCCCCCCCCCO | enzyme activity | inhibitor | – | 10 µM | inhibition | -20% |
| C1=C/COCc2cc(ccc2OCCN2CCCC2)Nc2nccc(n2)-c2cccc(c2)COC/1 | binding | – | – | 0.1 µM | remaining binding | 91% |
| COc1ccc2oc(-c3ccc4nc(N)oc4c3)c/c(=N\c3ccccc3NC(=O)CCN)c2c1 | binding | – | – | 1 µM | remaining binding | 93% |
| CC(C)S(=O)(=O)c1ccc2nccc(Nc3ccc4sc(C5CCCC5)nc4c3)c2c1 | enzyme activity | inhibitor | – | 1 µM | activity vs control | 104% |
| CCCCC(=O)Nc1ccc(-c2ccc3ncn(CCC)c(=O)c3c2)cn1 | binding | – | competition with immobilised ligand | 0.5 µM | remaining binding | 100% |
| C=CC(=O)N1CCC([C@@H]2CCNc3c(C(N)=O)c(-c4ccc(Oc5ccccc5)cc4)nn32)CC1 | enzyme activity | inhibitor | – | 1 µM | inhibition | 0% |
| CCCCCCCCCCCCCCCCCCCCCCO | enzyme activity | inhibitor | – | 10 µM | inhibition | -5% |
| CO[C@@H]1[C@H](N(C)C(=O)c2ccccc2)C[C@H]2O[C@]1(C)n1c3ccccc3c3c4c(c5c6ccccc6n2c5c31)C(=O)NC4 | enzyme activity | inhibitor | – | 1 µM | inhibition | 94% |
| C[C@H]1CC[C@H](n2c3cnccc3c3cnc(Nc4ccc5c(n4)CCN(C(=O)CO)C5)nc32)CC1 | cell-free assay | – | – | 1 µM | remaining signal | 33% |
